In general, IC50 refers to the point on the concentration scale where inhibition reaches its midpoint. High values mean weaker potency, low ones greater potency.

Molecules are shown by their SMILES.

Experimental findings from ChEMBL document CHEMBL1135864, “Novel amide-based inhibitors of inosine 5'-monophosphate dehydrogenase” (Bioorg Med Chem Lett, 2002) are described below.

Test [1] has as its target T1, Inosine-5'-monophosphate dehydrogenase 2 (Homo sapiens, UniProt P12268). In words: Inhibitory activity of compound was evaluated against the Inosine-5'-monophosphate dehydrogenase 2. The method, boiled down:
(§1)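 Human type II IMPDH expressed in and purified from E. coli, used at 40 nM. Buffer was 0.1 M Tris, 0.1 M KCl, 3 mM EDTA pH 8.0 with 2 mM DTT and 400 µM IMP. Compounds were added from DMSO (final 2.5%), and the reaction was started with NAD (final 400 µM). After 2 h at 25 °C, NADH absorbance was read at 340 nm. IC50 was taken from a four-parameter logistic fit.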

Test [2] relates to CCRF-CEM. In words: The human T-lymphoblast CEM cell (ATCC) proliferation inhibitory activity was determined. It counts as functional, cell-based. The method, boiled down:
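CEM human T-lymphoblasts were grown in RPMI 1640 with 10% heat-inactivated FBS and penicillin/streptomycin, then seeded at 3000 cells/well with 0.5% DMSO. Compounds were tested in triplicate, top final concentration 10 uM, in 3-fold serial dilutions, for 72 h at 5% CO2. Viability was read by Alamar Blue (10% v/v, final 5 h), fluorescence ex/em 530/590 nm.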

In test [3] the test system is CCRF-CEM. In words: Inhibition of human T-lymphoblast CEM cell (ATCC) proliferation; At this concentration no inhibition was observed. It is filed as functional, cell-based.
The target in test [4] is T1, Inosine-5'-monophosphate dehydrogenase 2. In words: Inhibitory activity of compound was evaluated against the inosine monophosphate dehydrogenase -II (IMPDH-II) enzyme. The procedure, abridged: as §1
Test [5] deals with Inosine-5'-monophosphate dehydrogenase 1 (Homo sapiens, UniProt P20839). In words: Inhibitory activity of compound was evaluated against the Inosine-5'-monophosphate dehydrogenase 1.
Chain of Inosine-5'-monophosphate dehydrogenase 1 (P20839 whole entry): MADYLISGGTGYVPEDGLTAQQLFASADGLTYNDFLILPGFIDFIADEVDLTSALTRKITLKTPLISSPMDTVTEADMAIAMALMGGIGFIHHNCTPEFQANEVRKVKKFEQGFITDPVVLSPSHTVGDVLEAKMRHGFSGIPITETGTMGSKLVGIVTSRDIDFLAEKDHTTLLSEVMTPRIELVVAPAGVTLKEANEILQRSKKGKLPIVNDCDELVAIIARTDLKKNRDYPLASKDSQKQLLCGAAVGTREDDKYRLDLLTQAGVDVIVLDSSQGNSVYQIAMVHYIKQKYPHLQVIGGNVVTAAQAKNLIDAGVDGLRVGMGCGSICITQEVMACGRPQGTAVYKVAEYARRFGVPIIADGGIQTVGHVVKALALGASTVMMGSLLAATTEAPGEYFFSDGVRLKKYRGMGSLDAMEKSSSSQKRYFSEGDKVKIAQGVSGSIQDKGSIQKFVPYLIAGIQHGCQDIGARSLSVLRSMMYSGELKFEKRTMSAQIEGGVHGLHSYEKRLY

`COc1cc(NC(=O)/C=C/c2ccco2)ccc1-c1cnco1`: the IC50 in test [1] worked out at 28 nM; in the test with CCRF-CEM [2], 6600 nM.

Turning to `COc1cc(NC(=O)Nc2cccc(C)c2)ccc1-c1cnco1`, the IC50 with CCRF-CEM [3] was above 1000 nM.

On to `COc1cc(NC(=O)/C=C/c2ccccc2C)ccc1-c1cnco1`, for which the IC50 was 35 nM in test [1] and above 1000 nM with CCRF-CEM [3].

For the compound `COc1cc(NC(=O)/C=C/c2cccc(F)c2)ccc1-c1cnco1`, the IC50 in test [1] was 200 nM; in the test with CCRF-CEM [3], above 1000 nM.

`COc1cc(NC(=O)c2ccc(C)c(C)c2)ccc1-c1cnco1`: the figures for the IC50 (in test [1]; with CCRF-CEM [3]) were 260 nM and above 1000 nM, respectively.

For the compound `COc1cc(NC(=O)/C=C/c2cccc(Cl)c2)ccc1-c1cnco1`, the results for the IC50 (in test [1]; with CCRF-CEM [3]) were 300 nM and above 1000 nM, respectively.

For the compound `COc1ccccc1/C=C\C(=O)Nc1ccc(-c2cnco2)c(OC)c1`, the 50% inhibitory concentration (IC50) in test [1] is 960 nM; with CCRF-CEM [3], above 1000 nM.

In the case of `COc1cc(NC(=O)/C=C/c2ccc(C)cc2)ccc1-c1cnco1`, the IC50 in test [1] was 210 nM; with CCRF-CEM [3] it was above 1000 nM.

As for `COc1cc(NC(=O)c2cc3ccccn3c2)ccc1-c1cnco1`, the IC50 was 140 nM in test [1] and above 1000 nM with CCRF-CEM [3].

As to `COc1cc(NC(=O)c2ccc(-c3ccccn3)s2)ccc1-c1cnco1`, the figures for the IC50 (in test [1]; with CCRF-CEM [3]) were 870 nM and above 1000 nM, respectively.

`COc1cc(NC(=O)/C=C/c2c[nH]c3ccccc23)ccc1-c1cnco1`: the IC50 in test [1] is 410 nM; with CCRF-CEM [3], above 1000 nM.

Regarding `COc1cc(NC(=O)c2cc3ccccc3s2)ccc1-c1cnco1`, the IC50 in test [1] is 170 nM; in the test on CCRF-CEM [3], above 1000 nM.

`COc1cc(NC(=O)c2ccco2)ccc1-c1cnco1`: the IC50 in test [1] is 2500 nM; in the test with CCRF-CEM [3], above 1000 nM.

For the compound `COc1cc(NC(=O)/C=C/c2ccc3ccccc3n2)ccc1-c1cnco1`, the IC50 in test [1] is 630 nM; in the test on CCRF-CEM [3], above 1000 nM.

On to `COc1cc(NC(=O)Cc2ccccc2)ccc1-c1cnco1`, for which the IC50 was 970 nM in test [1] and above 1000 nM in the test with CCRF-CEM [3].

`COc1cc(NC(=O)c2ccc(C(C)(C)C)o2)ccc1-c1cnco1`: the IC50 was 130 nM in test [1] and above 1000 nM in the test with CCRF-CEM [3].

With `COc1cc(NC(=O)c2cc3ccccc3o2)ccc1-c1cnco1`, the IC50 is 210 nM in test [1] and above 1000 nM in the test with CCRF-CEM [3].

Take `COc1cc(NC(=O)/C=C/c2ccc(F)cc2)ccc1-c1cnco1`: the IC50 in test [1] was 120 nM; with CCRF-CEM [3], above 1000 nM.

Regarding `COc1cc(NC(=O)c2ccc3[nH]ccc3c2)ccc1-c1cnco1`, the IC50 in test [1] was 630 nM; with CCRF-CEM [3] it was above 1000 nM.

Turning to `COc1cc(NC(=O)c2[nH]nc3ccccc23)ccc1-c1cnco1`, the IC50 (in test [1]; in the test on CCRF-CEM [3]) was above 1000 nM each time.

As for `COc1cc(NC(=O)c2ccccc2)ccc1-c1cnco1`, the figures for the IC50 (in test [4]; in the test with CCRF-CEM [3]) were 630 nM and above 1000 nM, respectively.

Take `COc1cc(NC(=O)/C=C/c2ccccc2Cl)ccc1-c1cnco1`: the IC50 is 60 nM in test [1] and above 1000 nM in the test on CCRF-CEM [3].

For the compound `COc1cc(NC(=O)/C=C/c2ccccc2)ccc1-c1cnco1`, the IC50 in test [1] was 73 nM; with CCRF-CEM [3], above 1000 nM.

On to `COc1cc(NC(=O)/C=C/c2ccc(Cl)cc2)ccc1-c1cnco1`, for which the values for the IC50 (in test [1]; in the test with CCRF-CEM [3]) were 230 nM and above 1000 nM, respectively.

In the case of `COc1cc(NC(=O)c2cccs2)ccc1-c1cnco1`, the figures for the IC50 (in test [1]; in the test on CCRF-CEM [3]) were 810 nM and above 1000 nM, respectively.

Consider `COc1cc(NC(=O)c2cccn2C)ccc1-c1cnco1`, for which the IC50 is 890 nM in test [1] and above 1000 nM in the test on CCRF-CEM [3].

On to `COc1cc(NC(=O)/C=C/c2c(C)cc(F)cc2C)ccc1-c1cnco1`, for which the figures for the IC50 (in test [1]; in the test with CCRF-CEM [3]) were 75 nM and above 1000 nM, respectively.

In the case of `COc1cc(NC(=O)/C=C/c2cccc(C)c2)ccc1-c1cnco1`, the IC50 in test [1] is 590 nM; in the test on CCRF-CEM [3] it was above 1000 nM.

Regarding `COc1cc(NC(=O)c2cc(C)c(C)o2)ccc1-c1cnco1`, the figures for the IC50 (in test [1]; in the test on CCRF-CEM [3]) were 540 nM and above 1000 nM, respectively.

For the compound `COc1cc(NC(=O)c2ccc(C)s2)ccc1-c1cnco1`, the IC50 in test [1] is 110 nM; in the test on CCRF-CEM [2], 8800 nM.

Consider `COc1ccccc1/C=C/C(=O)Nc1ccc(-c2cnco2)c(OC)c1`, for which the IC50 was 110 nM in test [1] and above 1000 nM with CCRF-CEM [3].

`COc1cc(NC(=O)c2cc3ccccc3[nH]2)ccc1-c1cnco1`: the IC50 is above 1000 nM in test [5], 110 nM in test [1] and above 1000 nM with CCRF-CEM [3].

`COc1cc(NC(=O)/C=C/c2ccncc2)ccc1-c1cnco1`: the results for the IC50 (in test [1]; with CCRF-CEM [2]) were 57 nM and 8700 nM, respectively.

As to `COc1cc(NC(=O)/C=C/c2ccccc2F)ccc1-c1cnco1`, the IC50 in test [1] was 740 nM; in the test with CCRF-CEM [3] it was above 1000 nM.

`COc1cc(NC(=O)/C=C/c2cccs2)ccc1-c1cnco1`: the IC50 in test [1] was 66 nM; in the test on CCRF-CEM [3], above 1000 nM.

Regarding `COc1cc(NC(=O)/C=C/c2cccnc2)ccc1-c1cnco1`, the IC50 is 210 nM in test [1] and above 1000 nM with CCRF-CEM [3].

On to `COc1cc(NC(=O)c2c[nH]c3ccccc23)ccc1-c1cnco1`, for which the IC50 in test [1] is above 3000 nM; with CCRF-CEM [3], above 1000 nM.

For the compound `COc1cc(NC(=O)c2cc3ccccc3n2C)ccc1-c1cnco1`, the results for the IC50 (in test [1]; in the test with CCRF-CEM [2]) were 130 nM and 7700 nM, respectively.

With `COc1cc(NC(=O)c2occc2C)ccc1-c1cnco1`, the IC50 (in test [1]; with CCRF-CEM [3]) was above 1000 nM each time.

With `COc1cc(NC(=O)c2ccc3c(c2)OCO3)ccc1-c1cnco1`, the half-inhibitory concentration (IC50) is 330 nM in test [1] and above 1000 nM in the test on CCRF-CEM [3].
